Reference: ChEMBL document CHEMBL1123985, “Oral absorption of cephalosporin antibiotics. 1. Synthesis, biological properties, and oral bioavailability of 7-(arylacetamido)-3-chloro cephalosporins in animals” (J Med Chem, 1988)
In brackets after ≈: the same amount, converted by molar mass.

Experiments:
[1] = Oral bioavailability in Rhesus monkey; type: ADME, organism-based, Macaca mulatta; settings: in vivo
In short: (§1)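 Rhesus monkeys, adult males, six animals per compound, each given drug orally and iv; fasted overnight. Single 30 mg/kg solution doses, by nasogastric tube (in water) or saphenous vein (in isotonic lactated Ringer). Plasma sampled at intervals, frozen at -70 °C, antibacterial activity by microbiological assay. AUC in μg min/mL; oral bioavailability from oral vs iv AUC.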

[2] = Mean plasma levels in rats at a time 5 min after iv administration of 100 mg/kg of probenecid 5 min prior to test compound; type: ADME, organism-based; design: dose 100 mg/kg, route intravenous; settings: rat, read-out: Plasma level
In short: (§2)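 Rats, jugular vein cannulated (two per group), test compound iv 20 mg/kg; probenecid 100 mg/kg iv 5 min before in treated groups. Heparinized plasma sampled at 5, 20, 40 min and 1, 2, 3 h, assayed microbiologically (B. subtilis agar well). AUC 0-3 h in μg min/mL; half-life in min.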

[3] = Mean plasma levels in rats 40 min after iv administration of 100 mg/kg of probenecid 5 min prior to test compound; type: ADME, organism-based; design: dose 100 mg/kg, route intravenous; settings: rat, read-out: Plasma level; in short: as §2
[4] = tested on: Escherichia coli; assay: Minimum inhibitory concentration against EC14 strain Escherichia coli; type: functional
[5] = Area under plasma concentration vs time curve observed in rats for 0-3 h; type: ADME; design: time < 3 hr; settings: rat; in short: as §2
[6] = Mean plasma levels in rats 20 min after iv administration of 100 mg/kg of probenecid 5 min prior to test compound; type: ADME, organism-based; design: dose 100 mg/kg, route intravenous; settings: rat, read-out: Plasma level; in short: as §2
[7] = tested on: Staphylococcus epidermidis; assay: Minimum inhibitory concentration against 222 strain of Staphylococcus epidermidis; type: functional
[8] = tested on: Staphylococcus aureus; assay: Minimum inhibitory concentration against S13E strain of Staphylococcus aureus; type: functional
[9] = Percent of urinary recovery in rats after, oral administration of single 20 mg/kg dose in solution (N,range); type: ADME, organism-based; design: dose 20 mg/kg, route oral; settings: rat, urine, read-out: Recovery
In short: (§3)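 Male Wistar rats (200-300 g), jugular-cannulated, upper GI emptied by light cycle; 20 mg/kg in saline (6 mg/mL) sc or orally. Urine collected in wire-bottom cages, assayed by B. subtilis agar well method. Mean ± SD recovery with N and range; bioavailability = oral over mean sc recovery.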

[10] = in vivo; settings: rat
[11] = Mean plasma levels in rats 1 hr after iv administration of 100 mg/kg of probenecid 5 min prior to test compound; type: ADME, organism-based; design: dose 100 mg/kg, route intravenous; settings: rat, read-out: Plasma level; in short: as §2
[12] = tested on: Salmonella; assay: Minimum inhibitory concentration against X514 strain of Salmonella; type: functional
[13] = Mean plasma levels in rats 2 hr after iv administration of 100 mg/kg of probenecid 5 min prior to test compound; type: ADME, organism-based; design: dose 100 mg/kg, route intravenous; settings: rat, read-out: Plasma level; in short: as §2
[14] = tested on: Streptococcus pneumoniae; assay: Minimum inhibitory concentration against park strain of Streptococcus pneumoniae
[15] = Area under plasma concentration vs time curve observed in Rhesus monkeys after oral administration of single 30 mg/kg dose; type: ADME, organism-based, Macaca mulatta; design: dose 30 mg/kg, route oral; settings: rhesus monkey; in short: as §1
[16] = tested on: Mus musculus; assay: Efficacy against mouse infected ip with 3055 strain of Staphylococcus aureus, administered po to 19-21-g random sex ICR mice at 1 hr and 5 hr; type: functional
In short: (§4)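 ICR mice, random sex, 19-21 g, challenged ip with 50-500 LC50 from a frozen organism pool; compound given sc or po at 1 and 5 h after challenge, five 2-fold dose levels, eight mice per level; ED50 derived.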

[17] = tested on: Klebsiella aerogenes; assay: Minimum inhibitory concentration against EB17 strain of Enterobacter aerogenes; type: functional
[18] = Area under plasma concentration vs time curve observed in Rhesus monkeys after, iv administration of single 30 mg/kg dose; type: ADME, organism-based, Macaca mulatta; design: dose 30 mg/kg, route intravenous; settings: rhesus monkey; in short: as §1
[19] = Mean plasma levels in rats 3h after intravenous administration of 20 mg/kg of compound; type: ADME, organism-based; design: dose 20 mg/kg, route intravenous; settings: rat, read-out: Plasma level; in short: as §2
[20] = tested on: Klebsiella pneumoniae; assay: Minimum inhibitory concentration against X68 strain of Klebsiella pneumoniae; type: functional
[21] = tested on: Canis familiaris; assay: Area under plasma concentration vs time curve observed in female mongrel dogs after, iv administration of single 15 mg/kg dose; type: ADME, organism-based, Canis lupus familiaris; design: dose 15 mg/kg, route intravenous; settings: dog, in vivo
In short: (§5)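 Six female mongrel dogs (14-23 kg) fasted overnight, bladder catheterized; single 15 mg/kg solution doses by stomach tube (in water, total 500 mL) or cephalic vein (saline or pH 6.0 NaCl/phosphate/acetate buffer). Plasma sampled at intervals; activity by disk-plate agar diffusion against E. coli MB 3804, standards in dog serum or buffer. AUC μg min/mL, mean ± SEM; BA from iv vs po AUC and urinary recovery.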

[22] = dose in urine (24-h urine excretion) in female mongrel dogs after, oral administration of single 15 mg/kg dose; type: ADME, organism-based, Canis lupus familiaris; design: dose 15 mg/kg, route oral; settings: dog
In short: (§6)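 Female mongrel dogs (n=6), bladder catheter; urine collected at intervals after single 15 mg/kg iv or oral solution dose, frozen; antibiotic activity by disk-plate agar diffusion against E. coli MB 3804 with standards in pH 6.0 buffer; percent of dose recovered in urine.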

[23] = tested on: Mus musculus; assay: Efficacy against mouse infected ip with park strain of Streptococcus pneumoniae administered po to 19-21-g random sex ICR mice at 1 hr and 5 hr; type: functional; in short: as §4
[24] = tested on: Mus musculus; assay: Efficacy against mouse infected ip with 3055 strain of Staphylococcus aureus, administered sc to 19-21-g random sex ICR mice at 1 hr and 5 hr; type: functional; in short: as §4
[25] = Half-life of the compound; type: ADME; in short: as §2
[26] = Percent of urinary recovery in rats after, sc administration of single 20 mg/kg dose in solution (N,range); type: ADME, organism-based; design: dose 20 mg/kg, route subcutaneous; settings: rat, urine, read-out: Recovery; in short: as §3
[27] = dose in urine (24-h urine excretion) in female mongrel dogs after, iv administration of single 15 mg/kg dose; type: ADME, organism-based, Canis lupus familiaris; design: dose 15 mg/kg, route intravenous; settings: dog; in short: as §6
[28] = Minimum inhibitory concentration against sens CL strain of Haemophilus influenzae; type: functional
[29] = Minimum inhibitory concentration against res 76 strain of Haemophilus influenzae; type: functional
[30] = tested on: Mus musculus; assay: Efficacy against mouse infected ip with C203 strain of Streptococcus pyogenes, administered po to 19-21-g random sex ICR mice at 1 hr and 5 hr; type: functional; in short: as §4
[31] = tested on: Canis familiaris; assay: Area under plasma concentration vs time curve observed in female mongrel dogs after, oral administration of single 15 mg/kg dose; type: ADME, organism-based, Canis lupus familiaris; design: dose 15 mg/kg, route oral; settings: dog, in vivo; in short: as §5
[32] = tested on: Streptococcus pyogenes; assay: Minimum inhibitory concentration against C203 strain of Streptococcus pyogenes
[33] = tested on: Streptococcus pneumoniae; assay: Minimum inhibitory concentration against Park strain of Streptococcus pneumoniae; type: functional
[34] = tested on: Streptococcus pyogenes; assay: Minimum inhibitory concentration against Streptococcus pyogenes C203; type: functional
[35] = tested on: Staphylococcus aureus; assay: Minimum inhibitory concentration against 3055 strain of Staphylococcus aureus
[36] = tested on: Staphylococcus aureus; assay: Minimum inhibitory concentration against V41 strain of Staphylococcus aureus; type: functional
[37] = tested on: Staphylococcus epidermidis; assay: Minimum inhibitory concentration against Epil strain of Staphylococcus epidermidis; type: functional
[38] = Bioavailability in rat; type: ADME, organism-based; settings: in vivo; in short: as §3
[39] = tested on: Staphylococcus aureus; assay: Minimum inhibitory concentration against X1.1 strain of Staphylococcus aureus; type: functional
[40] = tested on: Mus musculus; assay: Efficacy against mouse infected ip with park strain of Streptococcus pneumoniae administered sc to 19-21-g random sex ICR mice at 1 hr and 5 hr; type: functional; in short: as §4
[41] = tested on: Mus musculus; assay: Efficacy against mouse infected ip with C203 strain of Streptococcus pyogenes, administered sc to 19-21-g random sex ICR mice at 1 hr and 5 hr; type: functional; in short: as §4
[42] = Minimum inhibitory concentration against N9 strain of Shigella sonnei; type: functional
[43] = Oral bioavailability in mouse; type: ADME, organism-based; settings: in vivo
In short: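 Male Cox mice given water and liquid diet overnight; 20 mg/kg in saline (2 mg/mL) sc or orally; urine from collection cages plus bladder contents over 2 h; activity by agar well assay with Bacillus subtilis ATCC 6633. Bioavailability from percent dose excreted in urine after oral vs parenteral dosing.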

## CC1(C)S[C@@H]2[C@H](NC(=O)COc3ccccc3)C(=O)N2[C@H]1C(=O)O [PENICILLIN V]
[1]
  bioavailability: 5.5%
[2]
  concentration at 5 min: 59000 ng/mL
[3]
  concentration at 40 min: 14100 ng/mL
[4]
  MIC: > 128 µg/mL
[5]
  AUC at 3 h: 32000 ng·h/mL
[6]
  concentration at 20 min: 30400 ng/mL
[7]
  MIC: 0.06 µg/mL (≈ 0.171 µM)
[8]
  MIC: 16 µg/mL (≈ 45.7 µM)
[9]
  dose excreted: 2.6%
[10]
  bioavailability: 34%
[11]
  concentration at 1 h: 6800 ng/mL
[12]
  MIC: > 128 µg/mL
[13]
  concentration at 2 h: 800 ng/mL
[14]
  MIC: 0.02 µg/mL (≈ 0.0571 µM)
[15]
  AUC: 2330 ng·h/mL
[16]
  ED50: 0.5 mg/kg
[17]
  MIC: > 128 µg/mL
[18]
  AUC: 43000 ng·h/mL
[19]
  concentration at 3 h: < 300 ng/mL
[20]
  MIC: > 128 µg/mL
[21]
  AUC: 25300 ng·h/mL
[22]
  dose excreted: 4.9%
[23]
  ED50: 2.8 mg/kg
[24]
  ED50: 0.04 mg/kg
[25]
  half-life: 19.4 min
[26]
  dose excreted: 22.5%
[27]
  dose excreted: 32%
[28]
  MIC: 64 µg/mL (≈ 183 µM)
[29]
  MIC: > 128 µg/mL
[30]
  ED50: 0.62 mg/kg
[31]
  AUC: 3000 ng·h/mL
[32]
  MIC: 0.06 µg/mL (≈ 0.171 µM)
[33]
  MIC: 16 µg/mL (≈ 45.7 µM)
[34]
  MIC: 0.06 µg/mL (≈ 0.171 µM)
[35]
  MIC: 0.04 µg/mL (≈ 0.114 µM)
[36]
  MIC: 32 µg/mL (≈ 91.3 µM)
[37]
  MIC: 0.125 µg/mL (≈ 0.357 µM)
[38]
  bioavailability: 11.6%
[39]
  MIC: 0.06 µg/mL (≈ 0.171 µM)
[40]
  ED50: 2.1 mg/kg
[41]
  ED50: 0.16 mg/kg
[42]
  MIC: > 128 µg/mL
[43]
  bioavailability: 29%
